# According to PMC2275130 (Nucleic Acids Research, 2008):
# Assays:
# Format in all cases: biochemical
# HCV NS5BCΔ21 [1] = molecular target: T1, HCV NS5BCΔ21 (Hepatitis C virus genotype 1b, UniProt P26663); assay: Gel-based incorporation assay; settings: highest concentration of wedelolactone (lane 5, 100 μM), poly rA/U12, 20 min
# How it was run: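 Stopped with 25 mM EDTA/0.5% SDS, then phenol-chloroform extracted and ethanol precipitated. Products were heated 90°C for 5 min, run on denaturing 6% polyacrylamide/7 M urea gel and imaged by phosphorimager.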
# [2] = molecular target: Klenow fragment of E. coli DNA polymerase I (Escherichia coli, UniProt P00582); assay: Klenow polymerase counter screen; settings: read-out: IC50 Klenow polymerase counter screen; poly rA/dT18, 10% DMSO
# How it was run: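 Exonuclease-deficient Klenow fragment from E. coli BL-21(DE3), purified by ammonium sulfate fractionation and Biorex-70, used at 10 nM. Ran 37°C for 20 min, TCA/pyrophosphate quench, GF-B filtration, scintillation counting.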
# HCV NS5BCΔ21 [3] = molecular target: T1, HCV NS5BCΔ21; assay: Determination of Ki and mode of inhibition; settings: towards template/primer (poly rA/U12 varied), UTP fixed 25 μM
# How it was run: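 Aliquots were taken at defined times, quenched in 5% TCA/0.5 mM pyrophosphate, and counted by GF-B filter binding. Ki and mode came from Dixon and Cornish-Bowden plots. Each run was done at least twice; values average at least triplicates.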
# HIV-1 RT = HIV-1 RT (Human immunodeficiency virus type 1 group M subtype B, UniProt P04585); assay: HIV-1 RT counter screen
# How it was run: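 His-tagged p66/p51 heterodimeric wild-type RT, Ni-NTA purified, used at 10 nM. Reactions ran 37°C for 20 min, were stopped with ice-cold 5% TCA/0.5 mM pyrophosphate, filtered on GF-B and scintillation counted.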
# HCV NS5BCΔ21 [4] = molecular target: T1, HCV NS5BCΔ21; assay: NS5B RdRp assay; settings: NS5B inhibition (IC50 μM), poly rA/U12, 25 μM UTP, 0.5 mM MnCl2, 10% DMSO, 1 h at 30°C
# How it was run: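 NS5BCΔ21 (300–500 ng) and poly rA/U12 (0.5 μM) sat 5 min on ice before NTPs were added. Reactions ran 1 h at 30°C, then TCA quench and GF-B counting. IC50s were read from curves relative to DMSO control, from at least two independent runs.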
smiles,measurement,setting,value
"COc1cc(O)c2c(c1)oc(=O)c1c3cc(O)c(O)cc3oc21 [Wedelolactone, 7-methoxy-5,11,12-trihydroxy-coumestan]",extension product formation (gel),HCV NS5BCΔ21 [1],no detectable extension product
same,IC50,[2],> 700 µM
same,Ki,HCV NS5BCΔ21 [3]; Ki competitive,11.2 µM
same,Ki uncompetitive,HCV NS5BCΔ21 [3],43 µM
same,IC50,HIV-1 RT,> 250 µM
same,IC50,HCV NS5BCΔ21 [4],36.1 µM
